# Data reported in the EternaBench riboswitch data.
# Test system: MS2 coat protein
# Test: apparent Kd, MS2 coat protein; higher = weaker binding; RNA-MaP array; FMN 200 µM where present
# Method in brief: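 Designs on Illumina sequencing-chip clusters, transcribed by stalled E. coli RNA polymerase, were exposed to SNAP-549-labelled MS2 coat protein in doubling steps from 0.7 or 1.5 nM up to 3 µM, without and then with constant ligand. The buffer held 100 mM Tris-HCl pH 7.5, 80 mM KCl, 4 mM MgCl2, BSA, DTT, yeast tRNA and Tween-20. Apparent Kd values are medians of filtered per-cluster binding-curve fits to green signal normalised to red-channel RNA signal and control-cluster median Fmax.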
# [1] = designed as: OFF switch for flavin mononucleotide, no ligand
# [2] = ligand present: flavin mononucleotide, designed as: OFF switch for flavin mononucleotide
# [3] = designed as: ON switch for flavin mononucleotide, no ligand
# [4] = ligand present: flavin mononucleotide, designed as: ON switch for flavin mononucleotide
Sequence,apparent Kd [1],apparent Kd [2],apparent Kd [3],apparent Kd [4]
CUAGUAUAUCAGGAUAUGAUUUUGUGUAGUUGGUCAGAAGGGAUGACAUGAGGAUCACCCAUGUUAAGGGAUGA,94.2 nM,108 nM,–,–
AAAAAACAUGAGGAUCACCCAUGUAAAAAAAUCACAGGAUAUAAGGUCGCGAAAGCGACCUUAGAAGGGUGAUCAA,–,–,443 nM,105 nM
AAGUGUAUAGGAUAUGCGUGGAAAAGGUGUAUUCACCAGCGACAUGAGGAUCACCCAUGUAGAAGGGUAUGUAA,94.6 nM,54.5 nM,–,–
UUUUUGUCAGGAUAUCGUUAAUUUAAUUGUUUGUAUUAGUUCGAGAAGGGACAUGAGGAUCACCCAUGUUUUUU,23.9 nM,39.6 nM,–,–
AAAAGACAUGAGGAUCACCCAUGUUAAAACGUAGGAGGAUAUGUAUGGAAAACAUGCUGUACAGAAGGCCUGUGUC,–,–,17.3 nM,17.1 nM
AUGUGCCGGUCAGGAUAUCAACCACAUUGGCCAUGAGAAGGGACAGCACAUGAGGAUCACCCAUGUACACGCUGUGCGGAUGGG,273 nM,122 nM,–,–
GCAGUGCGAGGAUAUACAUGAGGAUCACCCAUGUGAGAAUAAGAAGUGAGGAAGAAAAGUAGAAGGCGCGUUGG,52.4 nM,155 nM,–,–
GGUGGACAUGAGGAUCACCCAUGUGAGGAUAUCGGCUGGCUAGCGGCGGAUGGCUUCUCGAGAAGGCGCAUUGU,86.4 nM,75 nM,–,–
AAAAUCUAUAGAGGAUAUCGUUUUUAAAGAAAAUGAGAAGGCUAACAAUCAUGAGGACAUGAGGAUCACCCAUGUUGUGACCAU,–,–,19.6 nM,10.2 nM
CCGAUAAAUGGAGGAUAUGGAGCCUUAUUGGCUCCAGAAGGCUAAUAACAUGAGGAUCACCCAUGUCGGCGGUCUAAUGACCGA,–,–,81.3 nM,33 nM
AUUAUGUAAGGAUAUCUUACAUGUGACUUCGGUCACUGUUAAGAGAAGGUACAUGAGGAUCACCCAUGUAUAAC,19.6 nM,22.4 nM,–,–
GAGCGAGGGACAGGAUAUGCGGCGAAACUCGCCGCAGAAGGGUCGACAUGAGGAUCACCCAUGUCCUUACGCUCCAAGUAGAGG,–,–,97 nM,488 nM
CAUAACUUUUCUCAUGUAAACAUGAGGAUCACCCAUGUAAUGAGAAGGAGGCGGCAGAGAGCAUCCUAGGAUAUCAGAAUUGUU,7.02 nM,6.74 nM,–,–
CUGAGCAAUGUAGGAUAUCGACUGGAAUACAGUCGAGAAGGACAUGAGGAUCACCCAUGUCAAUGAGUGAAUAAUAAAGCUCAG,20.7 nM,118 nM,–,–
CAGUACUGAGGAUAUACAUGAGGAUCACCCAUGUGUCCUAGCUAGGAAACUAGCAUUAGUAGAAGGCAGUACUG,18.9 nM,300 nM,–,–
UCACGGGAUUGAGGAUAUAUAUUAAUUUUUUUUAUAGAAGGCAAAAUGUUAGAUUAUUCACUAUACAUGAGGAUCACCCAUGUU,–,22.7 nM,–,–
CUUUCGUUAGCAGGAUAUGGACAGGCCUGUCCGUAUUGAGUCAGUAACAUGAGGAUCACCCAUGUCCAGAAGGGCUCGAAGGGA,14.1 nM,46.6 nM,–,–
AUUGUGUGAGGAUAUUAGUAGUAGAUAAAUGGAGUUGUAACUGAGAAGGCACAUGAGGAUCACCCAUGUUCCUU,18.7 nM,24.6 nM,–,–
ACUGACAUGAGGAUCACCCAUGUCUUGAAUAGGUCAAAUUCACAGGAUAUGCGCUUUGACAGGGCGCAGAAGGGUGAUGCAAUG,–,–,70.2 nM,11.8 nM
AAGGAUAGAGGAUAUACAUAGAUACAGAUUCAUGUGGUCCUACAUGAGGAUCACCCAUGUAGAAGGCUAUCCUA,240 nM,56.8 nM,–,–
AAGUAGAUCCGAGGAUAUACAAUCCGGAAACGGUACAUGAGGAUCACCCAUGUAGAAGGCGGAUCUACAGGUACUAAAGUACCC,5.61 nM,8.06 nM,–,–
GUACUGAGGCUUUGCUUUAGUCGUACAUGAGGAUCACCCAUGUAGGAUAUGGUAGGCUUUGCUUACCAGAAGGACAGAGUGAUC,168 nM,85.7 nM,–,–
AGAUCCUGAGUCAGGAUAUAGAGGCGAAAGCCUGGCUAGAAGGGACAUGAGGAUCACCCAUGUGGGUUCGUGCC,20.2 nM,66.5 nM,–,–
